Assay outcomes (PubChem)
ADAM10 inh: inhibits human ADAM10; AID 720582; actives 0.62% (n = 370,000); inhibition, % at 7 µM; recombinant ADAM10, EDANS/DABCYL FRET peptide cleavage, 3 h;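 active = inhibition above a per-campaign cutoff equal to the mean of compounds falling between control-based bounds plus 3 SD, cut at about 20% in these data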
V-ATPase pH: yeast V-ATPase proton transport regulation by pHLuorin; S. cerevisiae, pHLuorin cytosolic pH fluorescence; AID 504577; response, % at 10 µM; actives 0.37% (n = 350,000); in the data active = response mostly above about 7.3%, no sharp cut-off; inactive = mostly below about 5.4%; also: actives read high
ADAM17 inh: ADAM17 inhibition, QFRET primary screen; P78536; recombinant ADAM17, EDANS/DABCYL FRET peptide cleavage; inhibition, % at 6.95 µM; actives 0.83% (n = 370,000); AID 720648;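 active = inhibition above the mean of compounds lying between control limits plus 3 SD, set per campaign, cut at about 8.5% in these data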
Target sequence (P78536 215-824 limits assumed): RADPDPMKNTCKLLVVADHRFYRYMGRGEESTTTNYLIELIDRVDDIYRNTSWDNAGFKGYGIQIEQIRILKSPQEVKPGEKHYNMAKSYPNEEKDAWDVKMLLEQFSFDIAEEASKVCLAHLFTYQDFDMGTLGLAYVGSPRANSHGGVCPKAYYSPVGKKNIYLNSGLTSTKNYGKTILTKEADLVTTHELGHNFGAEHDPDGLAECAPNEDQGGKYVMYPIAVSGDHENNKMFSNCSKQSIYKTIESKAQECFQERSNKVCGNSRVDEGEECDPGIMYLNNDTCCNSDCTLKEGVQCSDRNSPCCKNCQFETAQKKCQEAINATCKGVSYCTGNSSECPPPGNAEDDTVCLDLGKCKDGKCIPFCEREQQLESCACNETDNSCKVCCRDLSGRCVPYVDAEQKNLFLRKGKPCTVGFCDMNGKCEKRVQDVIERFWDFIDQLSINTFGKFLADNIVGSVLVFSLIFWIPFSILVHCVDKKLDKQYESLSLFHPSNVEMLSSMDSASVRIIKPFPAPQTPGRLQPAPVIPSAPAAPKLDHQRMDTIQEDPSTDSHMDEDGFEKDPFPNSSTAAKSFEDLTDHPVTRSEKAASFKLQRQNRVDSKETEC
MPTP inh: blocks calcium-induced mitochondrial swelling. isolated mouse mitochondria, Ca2+ swelling absorbance, 30 min. inhibition, % at 10 µM. actives 1.4% (n = 360,000);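 active = inhibition of 50% or more, scaled per plate between neutral and stimulator controls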
aDG glyco act: increases alpha dystroglycan glycosylation; activation, % at 10 µM; AID 624168; Pro5-aDG cells, alpha-DG glycosylation AlphaScreen (IIH6); 0% Pro5, 100% B10-LARGE cell signal; actives 0.22% (n = 360,000);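 active = activation of at least 8% versus controls, or a plate z-score of at least 8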;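 also: Pro5 are CHO cells carrying HIG-tagged alpha-DG that lacks glycosylation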
Lipid droplet: modulators of hepatic lipid droplet formation; actives 0.4% (n = 240,000); AML12 mouse hepatocytes, oleate lipid droplets, BODIPY imaging; inhibition, % at 6.5 µM;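 active = lipid droplet intensity inhibited by at least 50%, with more than 500 cells counted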
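Material – AML12 mouse liver cells · Also added – oleate loading, 100 µM · Compound dosing – 6.5 µM single-point dosing · Times – overnight treatment with compound plus oleate · Measured by – fluorescence imaging, 20x objective, two fields per well · Read-out – percent inhibition of filter-corrected integrated lipid droplet intensity per well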
ADAM10 confirm: confirmation of inhibitors of human ADAM10; inhibition, % at 6.95 µM; shares compounds with ADAM10 inh; ADAM10 QFRET peptide cleavage, EDANS fluorescence; actives 1% (n = 2,100);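 active = inhibition above about 20% chosen separately for each screening run, limit read from the data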
ADAM17 counter: counter-screen for ADAM10 exosite inhibitors: inhibitors of human ADAM17 | inhibition, % at 6.95 µM | ADAM17 QFRET peptide cleavage, EDANS fluorescence | AID 743214 | shares compounds with ADAM10 inh | actives 0.5% (n = 2,100);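 active = mean triplicate inhibition above the solvent-only control wells' mean plus 3 SD, cut at about 12% in these data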
ADAM10 counter: counter-screen for ADAM17 exosite inhibitors: inhibitors of human ADAM10; shares compounds with ADAM17 inh; actives 47% (n = 2,900); recombinant ADAM10, EDANS/DABCYL FRET peptide cleavage, 3 h; inhibition, % at 6.95 µM; AID 743256;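 active = mean inhibition over the triplicate runs exceeds the activity threshold set in the earlier primary screen, cut at about 20% in these data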
ADAM17 confirm: confirmation of inhibitors of human ADAM17; shares compounds with ADAM17 inh; recombinant ADAM17, EDANS/DABCYL QFRET peptide cleavage; inhibition, % at 6.95 µM; actives 65% (n = 2,900);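 active = mean inhibition across replicates above the hit cutoff set in the primary screen, cut at about 8.5% in these data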
A number is an active result. This is a sample that favours compounds with a hit; in the whole collection about 3.1% have one here.

What do the screens show for `Cc1noc(C)c1COc1ccccc1C(=O)N(C)CC(=O)Nc1ccc(Cl)c(Cl)c1`?
ADAM10 inh: 23; V-ATPase pH: inactive; ADAM17 inh: 9.9; MPTP inh: inactive; aDG glyco act: inactive; ADAM10 confirm: inactive; ADAM17 counter: inactive; ADAM10 counter: 32; ADAM17 confirm: 13

How did Cc1ccccc1-n1c(SCC(=O)N/N=C/C=C/c2ccccc2[N+](=O)[O-])nc2ccccc2c1=O do in these assays?
ADAM10 inh: 23; V-ATPase pH: inactive; ADAM17 inh: 10.0; MPTP inh: inactive; aDG glyco act: inactive; Lipid droplet: inactive; ADAM10 confirm: inactive; ADAM17 counter: inactive; ADAM10 counter: inactive; ADAM17 confirm: 12

Results for Cc1cccc(COc2ccccc2C(=O)N(C)CC(=O)Nc2cccc(F)c2)c1 ?
ADAM10 inh: 23; V-ATPase pH: inactive; ADAM17 inh: 11; MPTP inh: inactive; aDG glyco act: inactive; ADAM10 confirm: inactive; ADAM17 counter: inactive; ADAM10 counter: inactive; ADAM17 confirm: 13

What do the screens show for `Cc1c(C(=O)N/N=C/c2ccccc2Cl)[nH][nH]c1=O`?
ADAM10 inh: inactive; ADAM17 inh: inactive

Results for CN(CC#Cc1ccccc1)C(N)=NC(=O)/C=C/c1ccccc1 ?
ADAM10 inh: inactive; ADAM17 inh: inactive

What do the screens show for `O=C(Nc1ccc2c(c1)OCO2)OC1CCC12CCC(c1ccccc1)CC2` (stereo unspecified)?
ADAM10 inh: inactive; ADAM17 inh: inactive

How did Cc1cc(NC(=O)c2cccc(S(=O)(=O)N3c4ccccc4CC3C)c2)no1 (stereo unspecified) do in these assays?
ADAM10 inh: inactive; V-ATPase pH: inactive; ADAM17 inh: inactive; MPTP inh: inactive; aDG glyco act: inactive; Lipid droplet: inactive

What do the screens show for `Cc1cccc(NC(=O)Cn2c(=O)n(CCc3c[nH]c4ccccc34)c(=O)c3cccnc32)c1`?
ADAM10 inh: 20; ADAM17 inh: 10; Lipid droplet: inactive; ADAM10 confirm: inactive; ADAM17 counter: inactive; ADAM10 counter: 27; ADAM17 confirm: 17

What do the screens show for `CCCOc1ccc(NC(=O)CC2C(=O)N(Cc3ccccc3)C(=S)N2Cc2cccs2)cc1` (stereo unspecified)?
ADAM10 inh: 25.7; V-ATPase pH: inactive; ADAM17 inh: 13.1; MPTP inh: inactive; aDG glyco act: inactive; Lipid droplet: inactive; ADAM10 confirm: inactive; ADAM17 counter: inactive; ADAM10 counter: 30.0; ADAM17 confirm: 16.4

How did Cc1cccc(C)c1N(CC(=O)Nc1cc(Cl)ccc1Oc1ccccc1)S(C)(=O)=O do in these assays?
ADAM10 inh: 30; V-ATPase pH: inactive; ADAM17 inh: 8.8; MPTP inh: inactive; aDG glyco act: inactive; Lipid droplet: inactive; ADAM10 confirm: inactive; ADAM17 counter: inactive; ADAM10 counter: 26; ADAM17 confirm: 16

What do the screens show for `O=C(CSc1nc2ccccc2[nH]1)Nc1ccc(F)c(F)c1`?
ADAM10 inh: 21.4; V-ATPase pH: inactive; ADAM17 inh: 10.1; MPTP inh: inactive; aDG glyco act: inactive; Lipid droplet: inactive; ADAM10 confirm: inactive; ADAM17 counter: inactive; ADAM10 counter: inactive; ADAM17 confirm: inactive

Results for CCN(Cc1ccccc1)S(=O)(=O)c1ccc(C(=O)N(CCCN(C)C)c2nc3cc(C)cc(C)c3s2)cc1 ?
ADAM10 inh: inactive; V-ATPase pH: inactive; ADAM17 inh: inactive; MPTP inh: inactive; aDG glyco act: inactive

What do the screens show for `O=C(NCCCc1ccccc1)C1CCN(c2nc(-c3ccc(Br)cc3)cs2)CC1`?
ADAM10 inh: inactive; ADAM17 inh: inactive

How did OC(c1ccc(Cl)c(F)c1)c1ncc(-c2cccc(C(F)(F)F)c2)[nH]1 (stereo unspecified) do in these assays?
ADAM10 inh: 31.5; ADAM17 inh: 10.6; MPTP inh: inactive; aDG glyco act: inactive; ADAM10 confirm: inactive; ADAM17 counter: inactive; ADAM10 counter: 26.1; ADAM17 confirm: 14.4

Results for COc1cccc(OC)c1C(=O)OCC(=O)Nc1ccc(OC(F)(F)F)cc1 ?
ADAM10 inh: 27.3; V-ATPase pH: inactive; ADAM17 inh: 10.3; MPTP inh: inactive; aDG glyco act: inactive; Lipid droplet: inactive; ADAM10 confirm: inactive; ADAM17 counter: inactive; ADAM10 counter: inactive; ADAM17 confirm: inactive

Results for Cc1ccc(-n2c(SCC(=O)Nc3ccc4cn[nH]c4c3)nnc2-c2ccccc2)cc1 ?
ADAM10 inh: inactive; ADAM17 inh: inactive

Results for Cc1ccc(C)c(N(CC(=O)Nc2cc(Cl)ccc2Oc2ccccc2)S(C)(=O)=O)c1 ?
ADAM10 inh: 29; V-ATPase pH: inactive; ADAM17 inh: 10; MPTP inh: inactive; aDG glyco act: inactive; ADAM10 confirm: inactive; ADAM17 counter: inactive; ADAM10 counter: 24; ADAM17 confirm: 13

What do the screens show for `CC(C)(C)c1ccc(C2=CC(c3ccccc3F)n3ncnc3N2)cc1` (stereo unspecified)?
ADAM10 inh: inactive; V-ATPase pH: inactive; ADAM17 inh: inactive; MPTP inh: inactive; aDG glyco act: inactive

What do the screens show for `CC1=NN(C(=O)c2csc(C)c2)C(O)(C(F)(F)F)C1` (stereo unspecified)?
ADAM10 inh: inactive; V-ATPase pH: inactive; ADAM17 inh: inactive; MPTP inh: inactive; aDG glyco act: inactive; Lipid droplet: inactive

Results for COc1ccc(OCc2nc(C#N)c(N3CCN(c4ccc(OC)cc4)CC3)o2)cc1 ?
ADAM10 inh: 29; V-ATPase pH: inactive; ADAM17 inh: 16; MPTP inh: inactive; aDG glyco act: inactive; Lipid droplet: inactive; ADAM10 confirm: inactive; ADAM17 counter: inactive; ADAM10 counter: inactive; ADAM17 confirm: inactive

What do the screens show for `CCCC1CCC2(CC1)CCC2OC(=S)NCCc1ccc(Cl)cc1` (stereo unspecified)?
ADAM10 inh: inactive; ADAM17 inh: inactive
